Sampled rows, rich in hits. Any-hit rate of the full collection: about 1.4%.
Casp6 inh: human caspase-6 inhibitors, primary screen, biochemical, VEID-R110 fluorescence, single point, set 2. inhibition, % at 12.5 µM. purified caspase-6, Z-VEID-R110 cleavage fluorescence. P55212. 0.53% of 350,000 active;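 active = mean inhibition across replicates at least about 35%, with every replicate also reaching that limit, limit read from the data; inconclusive = only one of the two criteria met; inactive = neither criterion met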;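 also: 0% = median of neutral control wells and 100% = no fluorescence left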
Target sequence (P55212 24-179 limits assumed): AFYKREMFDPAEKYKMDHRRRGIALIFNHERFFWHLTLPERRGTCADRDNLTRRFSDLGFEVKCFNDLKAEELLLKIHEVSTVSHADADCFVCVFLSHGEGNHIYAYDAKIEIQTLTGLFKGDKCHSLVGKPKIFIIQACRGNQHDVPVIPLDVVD
Target sequence (P55212 194-293 limits assumed): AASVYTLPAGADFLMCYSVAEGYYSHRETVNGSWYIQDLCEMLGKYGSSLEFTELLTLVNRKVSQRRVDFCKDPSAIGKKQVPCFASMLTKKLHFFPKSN
T cell HTS: modulators of CD8 T cell-vesicle binding, primary screen, mouse 2C CD8+ T cells, flow cytometry | 0.068% of 330,000 active | response (vesicle binding), % at 7 µM | AID 2052, 2009 | 2C CD8+ T cell-vesicle binding; stronger effect = lower value;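 active = response, share of CD8 T cells binding vesicles, and their 90th percentile fluorescence all below set limits, cut at about 80% in these data, passing the limit was not always enough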;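 also: values below 100% mean blocked vesicle binding to the CD8+ T cells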
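Read-out – percent CD8+ FL2 mean versus row control · System – murine 2C transgenic CD8+ T lymphocytes · Times – 1.5 h cell–vesicle binding at 37 °C, then 20 min icy labelling · Control set – naked vesicles low, QL9 vesicles with vehicle high · Detection – cytometric PE anti-B7-1 and Alexa647 anti-CD8 signals after 1% paraformaldehyde fixation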
Myeloid diff 2: induction of myeloid progenitor differentiation, primary screen, cell-based, flow cytometry, MLPCN library; 1% of 360,000 active; ER-HoxA9 myeloid progenitors, lysozyme-GFP differentiation; AID 624256, 2012; calls only at 10 µM;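 active = normalized GFP-positive differentiation at or above the plate's own cutoff, the solvent-only control mean plus 3 SD; inconclusive = no clear call, values can overlap the other calls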;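 also: cells exposed to compound for four days before flow analysis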
Vif imaging: HIV Vif self-association inhibitors, primary screen, imaging, HEK293T, single point | HEK293T cells, Vif self-association by quenched fluorescence, 24 h | inhibition, % at 7.49 µM | 0.35% of 340,000 active | AID 602346, 2012; in the data active = inhibition above about 50%, passing the limit was not always enough; inconclusive = no clear call, values can overlap the other calls; inactive = below about 31%
Myeloid diff CP1: inducers of myeloid progenitor differentiation, confirmation, cell-based, GFP/Mac1 flow cytometry, cherry pick 01 | shares compounds with Myeloid diff 2 | ER-HoxA9 myeloid progenitors, GFP/Mac1 double-positive flow | calls only | 2% of 2,300 active | AID 651706, 2012;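 active = share of green or green-and-red cells above 9 and 9% in run 1 or 4 and 3% in run 2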
GFP autofluor: counter-screen for myeloid differentiation promoters: compound fluorescence. ER-HoxA9 myeloid progenitors, no estrogen, GFP autofluorescence flow cytometry; vehicle wells 0%, positive control 100%. fluorescence response, % (test concentration not listed). AID 651707. shares compounds with Myeloid diff 2. 7.4% of 2,300 active;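 active = over 5% cells positive for green fluorescent reporter, or over 2% positive for both it and APC stain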;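 also: range taken on the double positive population between DMSO and positive control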
An asterisk follows results filed as active; i = inactive; ? = inconclusive; . = no result given; + = active, no number.

SMILES	Casp6 inh	T cell HTS	Myeloid diff 2	Vif imaging	Myeloid diff CP1	GFP autofluor
CC(C)(C)OC(=O)N1CC2(CCCCC2)CC1Cc1ccc(C(F)(F)F)cc1 (centres undefined)	-1.4	.	i	1.5	i	0.3
Cc1cccc(C(=O)NCCC(=O)NCc2ccccc2F)c1	-6.0	374.1	i	13.4	.	.
Cc1ccc(-n2c(C)cc3c2CC(C)(C)CC3=O)cc1C	.	422.3	i	-5.5	.	.
Cc1c(C(=O)N2CCN(c3ccccc3)CC2)sc2ncnc(N3CCN(c4ccccn4)CC3)c12	7.6	i	+	19.8	i	0.0
N#C/C(=C\c1cccnc1)C(=O)NC1CCCCC1	.	5.9	+	-8.4	i	0.8
COc1cccc(C(=O)NC(=S)Nc2ccccc2N2CCCCC2)c1	-1.1	i	+	-9.8	i	1.0
O=C(O)C(c1ccccc1)N1C(=O)/C(=C\c2ccc(-c3ccc(Br)cc3)o2)SC1=S (centres undefined)	71.3*	.	+	-2.7	i	26.1*
Oc1ccc2ccccc2c1C=Nc1ccccc1Br	0.5	224.3	i	-5.5	i	0.0
C[n+]1ccccc1/C=C1\Sc2ccccc2N1CCO	-1.2	206.7	i	-1.7	.	.
CCOC(=O)c1c(N)sc2c1CCC(C)C2 (centres undefined)	.	161.5	+	-9.5	i	0.7
COc1ccc(Cn2c(C)nc3c(c2=O)c2nc4ccccc4nc2n3Cc2ccco2)cc1	-4.8	.	i	-0.4	i	0.0
N#C[C@@H]1[C@H](c2ccccc2C2=CCCC2)[C@@H](CO)N1C(=O)CN1CCOCC1	3.0	.	.	.	.	.
Cc1cc2c(n1-c1ccc(Br)cc1)CC(C)(C)CC2=O	.	843.3	i	-3.6	i	0.4
C[C@H](CO)N1C[C@H](C)[C@H](CN(C)Cc2cccc(C(F)(F)F)c2)Oc2ncc(/C=C/c3ccccc3)cc2C1=O	-3.2	.	.	.	.	.
S=C(c1cn(Cc2ccc(Br)cc2)c2ccccc12)N1CCOCC1	.	358.2	i	5.2	i	0.0
CC(C)NC(=O)Nc1ccc2c(c1)C(=O)N([C@@H](C)CO)C[C@@H](C)[C@@H](CN(C)Cc1ccncc1)OCCCC[C@H](C)O2	0.9	.	.	.	.	.
COc1ccccc1NS(=O)(=O)c1cc(NC(=O)Cc2n[nH]c(=O)c3ccccc23)ccc1Cl	0.7	62.5	i	-16.9	i	0.4
COCCCn1c(=O)/c(=C\c2ccc(OC(F)F)c(OC)c2)s/c1=C(/C#N)C(N)=O	-0.4	284.8	i	10.6	.	.
C[C@@H]1CN([C@@H](C)CO)C(=O)c2cccc(NS(C)(=O)=O)c2O[C@@H]1CN(C)C(=O)Nc1ccc2c(c1)OCO2	0.6	.	.	.	.	.
COc1ccc(Cl)cc1NC(=O)C1CSC(c2ccncc2)=N1 (centres undefined)	-1.2	603.5	+	-2.8	i	0.4
Cn1ccnc1SCC(=O)Nc1cc(C(F)(F)F)ccc1N1CCOCC1	.	209.9	i	-4.1	i	0.0
C[C@H]1CN([C@@H](C)CO)C(=O)Cc2cc(NC(=O)Nc3ccc(F)cc3)ccc2O[C@H]1CN(C)Cc1ccc(C(=O)Nc2ccccc2N)cc1	1.5	.	.	.	.	.
Cc1cc(=O)n2c3ccccc3n(CC(O)CN3CCOCC3)c2c1C#N (centres undefined)	-0.6	198.0	i	-0.4	.	.
OC[C@@H]1[C@H](c2ccc(C3=CCCC3)cc2)[C@H]2CN(CCC(F)(F)F)CCCCN12	-1.9	.	.	.	.	.
COCC(=O)Nc1ccc2c(c1)C(=O)N(C)C[C@@H](OC)[C@H](C)CN(C(C)=O)[C@H](C)CO2	-2.1	.	.	.	.	.
SMILES	Casp6 inh	T cell HTS	Myeloid diff 2	Vif imaging	Myeloid diff CP1	GFP autofluor
CCOC(=O)c1c(C)[nH]c(C)c1C(=O)COC(=O)/C=C/c1cccc(Cl)c1	.	0.0	i	-0.6	.	.
Cc1nc(S/C(=C\c2ccc(OCc3ccccc3Cl)cc2)C(=O)O)n[nH]1	.	225.6	i	9.7	.	.
Cc1ccc(C(C(=O)NC2CCCCC2)N(C(=O)Cc2c[nH]c3ccccc23)c2ccccc2)o1 (centres undefined)	.	698.2	+	7.2	i	0.3
O=C(c1cccnc1)N1CCN(c2ccccc2Cl)CC1	.	202.1	.	.	.	.
COC(=O)c1ccc(C2C(C(C)=O)=C(O)C(=O)N2CCO)cc1 (centres undefined)	.	319.2	i	4.8	i	1.1
Cc1ccnc(SCC(=O)Nc2sc3c(c2C#N)CCCC3)n1	.	311.4	i	-29.5	.	.
CCCn1c(SCC(=O)Nc2ccccc2Cl)nc(O)cc1=O	4.2	.	i	-2.3	i	0.0
CCCNC(=O)N1CC2(C1)[C@@H](c1ccccc1)[C@@H](CO)N2Cc1ccccn1	-1.2	.	.	.	.	.
O=C(NCCc1ccc(Cl)cc1)Nc1ccc(F)cc1	-0.6	203.5	i	22.0	.	.
CN1CCN(C2=C(NS(=O)(=O)c3ccccc3)C(=O)c3ccccc3C2=O)CC1	.	273.8	i	-1.9	.	.
Oc1ccc(/C=N/Nc2ccnc3cc(Cl)ccc23)c(O)c1O	1.7	272.1	i	2.3	.	.
COC(=O)C1=CN(Cc2ccc(OC)c(OC)c2)C=C(C(=O)OC)C1c1cccc(F)c1	-3.3	229.1	+	-11.7	i	2.5
CCCC#Cc1ccc([C@@H]2[C@H]3CN(C(=O)Nc4ccc(F)cc4)CC(=O)N3[C@H]2CO)cc1	2.5	.	.	.	.	.
C[C@H](CO)N1C[C@H](C)[C@H](CN(C)C(=O)c2ccncc2)Oc2ncc(C3=CCCC3)cc2C1=O	-1.6	.	.	.	.	.
CCCCCCSc1ccc(-c2nc3cnccn3c2NC2CCCCC2)cc1	3.6	.	i	.	i	18.4*
CN1CCN(c2cc3c(c4c2[nH]c2ccccc24)C(=O)CC(C)(C)C3)CC1	-3.7	400.0	i	0.8	i	0.0
CCN1CCN(CCCNC(=O)CCC(=O)N2CCOc3ccccc32)CC1	-4.9	692.5	i	0.8	.	.
C=CCNc1nc2ccccc2nc1NS(=O)(=O)c1cccs1	.	671.1	i	.	.	.
CCCNC(=O)C[C@@H]1CC[C@H]2[C@H](COc3ccc(NC(=O)C4CCCC4)cc3C(=O)N2C)O1	0.0	.	.	.	.	.
COc1ccc2c(Cl)c(C(=O)N/N=C/c3ccc4c(c3)OCO4)sc2c1	.	140.7	i	11.9	.	.
O=C(Nc1ccccc1[N+](=O)[O-])c1nc[nH]c1C(=O)NCCO	.	298.7	+	-11.5	i	0.0
Cc1noc(C)c1NC(=O)NCC[C@@H]1CC[C@H](NC(=O)Nc2cccc(Cl)c2)[C@H](CO)O1	-206.0	.	.	.	.	.
N#C/C(=C\c1ccc(N2CCOCC2)o1)C(=O)NC1CCCCC1	3.2	824.0	i	i	.	.
CCCCn1c2c(c(=N)c3c1CCC3)CCC2	.	230.4	i	15.9	i	0.0
Cc1cc(C)n2nc(C(=O)OCC(=O)Nc3ccc(C)c(F)c3)nc2n1	-3.1	264.0	i	0.9	i	0.3
Cc1cc(-c2cc(-c3ccc(Cl)cc3)nc(N)c2C#N)co1	.	295.3	+	0.0	i	0.2
